Screening results as filed in PubChem.
Mcl1-Bid inh: Mcl-1/Bid binding inhibitors, primary screen, biochemical, TR-FRET, 1536-well. TR-FRET Mcl-1/Bid-Dy647 peptide binding. inhibition, % at 21.7 µM. 220,000 compounds, 0.97% hits;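 active = compounds that cut the binding signal by more than half at the single screening dose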;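 note: His-tagged Mcl-1 with europium anti-His antibody binding Bid BH3 peptide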
Target sequence (Q07820 whole entry, looked up): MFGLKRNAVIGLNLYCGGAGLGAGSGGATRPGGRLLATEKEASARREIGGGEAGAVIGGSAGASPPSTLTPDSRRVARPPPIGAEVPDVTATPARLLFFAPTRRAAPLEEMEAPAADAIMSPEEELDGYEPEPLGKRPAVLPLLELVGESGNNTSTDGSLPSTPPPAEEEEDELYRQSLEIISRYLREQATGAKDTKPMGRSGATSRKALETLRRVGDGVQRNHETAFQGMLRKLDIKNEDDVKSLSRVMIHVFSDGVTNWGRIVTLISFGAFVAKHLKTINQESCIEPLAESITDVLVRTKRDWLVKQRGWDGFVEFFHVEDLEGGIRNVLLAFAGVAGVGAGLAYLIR
Mcl-1 Bim block: inhibitors of Bim peptide binding to Mcl-1, primary screen, biochemical, bead-based flow cytometry, multiplex | inhibition, % at 10 µM | Induced myeloid leukemia cell differentiation protein Mcl-1 (Homo sapiens), Q07820 | 190,000 compounds, 0.1% hits | Bim peptide-Mcl-1 binding; in the data active = inhibition above about 40%
Mcl1-Noxa inh: Mcl-1/Noxa binding inhibitors, primary screen, biochemical, TR-FRET, 1536-well. inhibition, % at 21.7 µM. TR-FRET Mcl-1/Noxa peptide binding, 2 h. 220,000 compounds, 1.5% hits. AID 1022, 2008;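 active = compounds that cut the protein-peptide binding signal by more than 50% relative to plate controls in a single-dose test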;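 note: His-tagged Mcl-1 with rhodamine Noxa BH3 peptide and terbium anti-His antibody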
m-calpain inh: inhibitors of pig calpain II, primary screen, biochemical, fluorogenic peptide substrate, 1536-well; purified calpain II, 30 min; inhibition, % at 16 µM; 220,000 compounds, 0.37% hits; AID 1236, 2008;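 active = inhibition above about 50%, limit read from the data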
Arbovirus inh: antivirals against arbovirus infection, primary screen, cell-based, full library, 10K replicate subset; arbovirus infection cell-based antiviral screen; AID 1251, 2008; 200,000 compounds, 0.37% hits; inhibition, % at 10 µM; in the data active = inhibition above about 30%
Calb biofilm kill: clotrimazole potentiators killing C. albicans biofilm, primary screen, 4-compound mixtures | C. albicans biofilm persisters + clotrimazole, fluorescence viability; primary screen in compound mixtures of four per well | 120,000 compounds, 0.02% hits | inhibition, % at 7.6 µM;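 active = inhibition above 30.3% in the primary screen of four-compound pools, then above 30% when the compound was retested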;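 note: compounds exposed to preformed 24 h biofilms for 48 h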
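Assay system: C. albicans biofilms / Medium: RPMI/MOPS medium, pH 7.0 / Schedule: biofilm formation 24 h, compound exposure 48 h, 37 °C / Measured by: Alamar Blue fluorescence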
Hits are given with their value; 0 = inactive; - = not tested or not shown. The list is not random: actives were taken first. Their share in the collection is about 2.8%.

SMILES	Mcl1-Bid inh	Mcl-1 Bim block	Mcl1-Noxa inh	m-calpain inh	Arbovirus inh	Calb biofilm kill
O=C(NNc1c2ccccc2nc2ccccc12)c1ccc(O)cc1	0	0	51	0	0	0
CCC(=O)Nc1nc(C)c(-c2csc(Nc3ccc(S(=O)(=O)Nc4cc(C)on4)cc3)n2)s1	0	0	0	0	0	-
Cc1c(Br)c(=O)oc2c(Br)c(O)c(O)cc12	0	0	64.5	0	0	0
O=C(OCc1cc(=O)n2c(n1)sc1ccccc12)c1ccc(O)cc1O	0	0	0	0	0	0
CC1=NN(c2nc(-c3ccc(C)cc3)cs2)C(=O)C1N=Nc1cccc(C)c1 (stereo not drawn)	0	0	0	0	0	0
O=C1NC(=O)/C(=C\c2ccc(Oc3ccc([N+](=O)[O-])cn3)cc2)S1	0	0	0	0	32.9	0
O=C(/C=C\c1ccco1)Nc1cc([N+](=O)[O-])ccc1F	0	0	0	0	0	0
O=C(O)CCCNc1ccc([N+](=O)[O-])c(NCCCC(=O)O)n1	0	0	0	0	0	0
COc1cc(C(=O)Nc2ccc(N(C)C)cc2)cc(OC)c1OC	0	0	78	0	0	-
Cc1ccc(NC(=O)CN(C)C(=O)CCCN2C(=O)c3ccccc3C2=O)cc1	0	0	0	60	0	-
CCCC(=O)Nc1sc2c(c1C(=O)Nc1ccccn1)CCCC2	0	0	0	0	0	0
COc1ccc(N=C2S/C(=C\c3ccc(OCC(=O)O)cc3)C(=O)N2CCc2c[nH]c3ccccc23)cc1	0	0	70	82	46	0
COc1cc(Cl)c(C)cc1NC(=O)CSc1cc(Cl)ccc1Cl	0	0	56	0	0	0
COc1cc(N2CCCC2)c(OC)cc1/C=C(/C#N)c1ccc(F)cc1	0	0	72	0	0	0
COc1cc(C(=O)NCCCc2nc3ccccc3n2Cc2cc(C)ccc2C)cc(OC)c1OC	0	0	0	0	0	0
Cc1cc(C(=O)O)ccc1-n1c(C)ccc1C	57	0	78	0	0	-
CC(C)(C)c1ccc(N/N=C(\C#N)S(=O)(=O)C(C)(C)C)cc1	0	0	0	0	34	0
CSc1nc2ccc(NS(=O)(=O)c3c(Cl)cccc3Cl)cc2s1	0	0	0	0	0	0
O=C(CCCN1C(=O)c2ccccc2C1=O)Nc1ccccc1	78	-	0	0	-	0
COc1ccc2[nH]c3c(=O)n(CCc4ccccc4)cnc3c2c1	0	-	0	0	-	0
CCOc1ccc(-c2nc(N)ncc2-c2ccccc2)c(O)c1	51	0	0	0	0	-
NNC(=S)Nc1ccc(S(=O)(=O)N2CCCCC2)cc1	0	-	0	0	-	0
O=C(O)CCN1C(=O)/C(=C\c2ccc(-c3nc4ccccc4s3)o2)SC1=S	95	0	102	0	0	-
COc1ccc(OC)c(/C=N\NC(=O)CC(=O)NCCc2ccccc2)c1	0	0	0	0	31	0
Cn1cc(/C=C2\SC(=O)NC2=S)c2ccccc21	0	0	0	0	0	0
SMILES	Mcl1-Bid inh	Mcl-1 Bim block	Mcl1-Noxa inh	m-calpain inh	Arbovirus inh	Calb biofilm kill
CC1CCN(S(=O)(=O)c2cccc(C(=O)Nc3ccccn3)c2)CC1	79	0	0	0	0	-
C#CCOCCOCCOCCNc1nc(N2CCN(C(=O)[C@H](CCC(=O)O)n3cc(C(N)CO)nn3)CC2)nc(N2CCN(C(=O)[C@H](Cc3ccc(O)cc3)n3cc(C(N)CC(C)C)nn3)CC2)n1 (stereo partly drawn)	0	0	0	0	0	0
CCS(=O)(=O)NCC(c1cccnc1)N1CCN(c2ccc(OC)cc2)CC1 (stereo not drawn)	0	0	0	62.6	0	0
Cc1ccc(NS(=O)(=O)c2cc(C(=O)NCCSc3ccc(C)cc3)ccc2C)cc1	0	0	0	0	0	-
Cc1c(NC(=O)CSc2n[nH]c(=O)n2-c2ccccc2)c(=O)n(-c2ccccc2)n1C	0	0	0	0	0	0
O=C(NCCC1=CCCCC1)c1cc(-c2ccccn2)nc2ccccc12	0	0	0	0	0	0
CCCCCOc1ccc(NS(C)(=O)=O)cc1	0	0	0	0	0	-
CN(C)S(=O)(=O)c1cccc(NC(=O)COC(=O)c2c[nH]c(=O)[nH]c2=O)c1	0	0	0	0	0	0
CCCC(=O)OCCNc1cc(Sc2nc3ccccc3[nH]2)c2nonc2c1[N+](=O)[O-]	0	0	52	0	0	0
COc1cc(OC)cc(-c2cc3nc(C)c(CCC(=O)O)c(C)n3n2)c1	62	0	0	0	0	-
NNC(=O)c1ccc(OCC2CC(c3ccc(Cl)cc3)=NO2)cc1 (stereo not drawn)	0	-	0	0	-	0
Cc1cc(C)n2c(SCC(=O)Nc3ccc(F)cc3)nnc2n1	0	-	0	0	-	0
S=C(NNc1ccnc2cc(Cl)ccc12)Nc1ccc(Cl)cc1Cl	62	-	85	0	-	0
CSc1nc(-c2ccccc2)nc(NC(C)=O)c1C(C)=O	0	0	0	0	0	0
CC(=O)NS(=O)(=O)c1ccc(NC(=O)c2ccc(Br)o2)cc1	0	0	0	0	0	-
O=C(NC(=S)Nc1nc2c(s1)CSc1ccccc1-2)c1ccccc1	0	0	73	0	0	-
O=C1ON=C(c2ccccc2)/C1=C/c1cccnc1	0	0	0	0	0	0
Cc1cccc(/C=C/C(=O)c2ccc(NC3=NCCCS3)cc2)c1	0	0	88	0	0	0
Cc1ccc2nc(-c3ccc(NC(=O)COC(=O)c4ccc([N+](=O)[O-])o4)cc3)sc2c1	62	0	71	0	0	0
CC(/C=C/C=C/c1ccccc1)=N/NC(=O)c1ccc2c(c1)OCCO2	0	-	0	0	-	0
O=C(Nc1nc2ccccc2s1)c1cc2c(s1)-c1ccccc1OC2	57.4	0	0	0	0	-
C#CCOCCOCCOCCNc1nc(N2CCN(C(=O)[C@H](CCC(=O)O)n3cc(C(N)CC(C)C)nn3)CC2)nc(N2CCN(C(=O)[C@H](CCC(=O)O)n3cc(C(N)CC(C)C)nn3)CC2)n1 (stereo partly drawn)	67.2	0	0	0	0	0
COc1ccc(/C=C2/SC(=O)N(CCC(=O)Nc3ccc(C)cc3)C2=O)cc1OC	0	0	0	0	0	0
CCN1/C(=C2\SC(=S)N(Cc3ccccc3)C2=O)Sc2ccccc21	0	0	0	0	0	0
CCC(CC)NC(=O)COC(=O)c1cc(Br)ccc1Cl	97	0	0	0	0	0
SMILES	Mcl1-Bid inh	Mcl-1 Bim block	Mcl1-Noxa inh	m-calpain inh	Arbovirus inh	Calb biofilm kill
O=C(O)c1cccc(-c2ccc(/C=N/Nc3ccc([N+](=O)[O-])cc3)o2)c1	0	-	0	0	-	0
COc1cc(C#N)c(NC(=S)N2CCOCC2)cc1OC	0	0	0	0	0	0
COc1ccc(S(=O)(=O)c2c(N)n(Cc3ccco3)c3nc4ccccc4nc23)cc1	0	0	57.5	0	0	-
N#Cc1ccsc1NC(=O)CSc1nnnn1-c1ccc(O)cc1	0	0	66	0	0	0
O=C1CN(C(=O)COC(=O)CNS(=O)(=O)c2ccccc2)c2ccccc2N1	0	0	0	0	0	0
Cc1ccc(NC(=O)c2cc(NC(=O)C3CC=CCC3C(=O)O)ccc2N2CCOCC2)cc1Cl (stereo not drawn)	0	0	0	0	0	-
